The values below come from ChEMBL document CHEMBL4382192, “Discovery of a potent dual ALK and EGFR T790M inhibitor” (Eur J Med Chem, 2017).

Test [1] is described as follows: Inhibition of EGFR/ALK L1152R mutant in human DFCI076 cells assessed as reduction in cell viability after 72 hrs by MTS assay. It is filed as cell-based.
Test [2] has as its system Tyrosine-protein kinase ABL1 (Homo sapiens), P00519 [H396P]. Description: Binding affinity to human non-phosphorylated ABL1 H396P mutant (S229 to K512 residues) expressed in mammalian expression system assessed as residual binding level at 1 uM by Kinomescan method relative to control. Put shortly: (§1)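 Kinome-wide selectivity panel run by the KINOMEscan method, with the test compound at a single concentration of 1 μM. Wild-type and mutant kinases were profiled in the same screen.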

The target in test [3] is Tyrosine-protein kinase ABL1 (Homo sapiens) (UniProt P00519). Put plainly: Binding affinity to wild-type human non-phosphorylated ABL1 (S229 to K512 residues) expressed in mammalian expression system assessed as residual binding level at 1 uM by Kinomescan method relative to control.
Test [4] concerns the target Activin receptor type-2B (Homo sapiens) (UniProt Q13705). Description: Binding affinity to wild-type human ACVR2B (H169 to D504 residues) expressed in bacterial expression system assessed as residual binding level at 1 uM by Kinomescan method relative to control.
Test [5] concerns the target RAC-gamma serine/threonine-protein kinase (Homo sapiens) (UniProt Q9Y243). Put plainly: Binding affinity to wild-type human partial length AKT3 expressed in bacterial expression system assessed as residual binding level at 1 uM by Kinomescan method relative to control.
Test [6] deals with Mitotic checkpoint serine/threonine-protein kinase BUB1 (Homo sapiens) (UniProt O43683). Put plainly: Binding affinity to wild-type human partial length BUB1 (Q724 to K1085 residues) expressed in mammalian expression system assessed as residual binding level at 1 uM by Kinomescan method relative to control.
Test [7] deals with Death-associated protein kinase 2 (Homo sapiens) (UniProt Q9UIK4). Description: Binding affinity to wild-type human full length DAPK2 (M1 to S370 residues) expressed in bacterial expression system assessed as residual binding level at 1 uM by Kinomescan method relative to control.
For test [8], the target named is Serine/threonine-protein kinase DCLK3 (Homo sapiens) (UniProt Q9C098). Put plainly: Binding affinity to wild-type human partial length DCAMKL3 (E140 to V628 residues) expressed in bacterial expression system assessed as residual binding level at 1 uM by Kinomescan method relative to control.
For test [9], the target named is Ephrin type-A receptor 7 (Homo sapiens) (UniProt Q15375). Put plainly: Binding affinity to wild-type human partial length EPHA7 (Y608 to S912 residues) expressed in bacterial expression system assessed as residual binding level at 1 uM by Kinomescan method relative to control.
The target of test [10] is Serine/threonine-protein kinase/endoribonuclease IRE1 (Homo sapiens) (UniProt O75460). Description: Binding affinity to wild-type human partial length ERN1 (S551 to E852 residues) expressed in mammalian expression system assessed as residual binding level at 1 uM by Kinomescan method relative to control.
The target in test [11] is Tyrosine-protein kinase FRK (Homo sapiens) (UniProt P42685). Put plainly: Binding affinity to wild-type human partial length FRK (A215 to F503 residues) expressed in bacterial expression system assessed as residual binding level at 1 uM by Kinomescan method relative to control.
Test [12] addresses Homeodomain-interacting protein kinase 4 (Homo sapiens) (UniProt Q8NE63). Description: Binding affinity to wild-type human partial length HIPK4 (M1 to V384 residues) expressed in bacterial expression system assessed as residual binding level at 1 uM by Kinomescan method relative to control.
Test [13] concerns the target Interleukin-1 receptor-associated kinase 4 (Homo sapiens) (UniProt Q9NWZ3). Put plainly: Binding affinity to wild-type human partial length IRAK4 (M1 to S460 residues) expressed in mammalian expression system assessed as residual binding level at 1 uM by Kinomescan method relative to control.
For test [14], the target named is Tyrosine-protein kinase JAK1 (Homo sapiens) (UniProt P23458). Put plainly: Binding affinity to wild-type human partial length JAK1 JH2 pseudokinase domain (R537 to D855 residues) expressed in mammalian expression system assessed as residual binding level at 1 uM by Kinomescan method relative to control.
Test [15] addresses Mitogen-activated protein kinase kinase kinase kinase 3 (Homo sapiens) (UniProt Q8IVH8). Put plainly: Binding affinity to wild-type human partial length MAP4K3 (M1 to D301 residues) expressed in bacterial expression system assessed as residual binding level at 1 uM by Kinomescan method relative to control.
Test [16] concerns the target Macrophage-stimulating protein receptor (Homo sapiens) (UniProt Q04912). Put plainly: Binding affinity to wild-type human partial length MST1R (I1057 to L1363 residues) expressed in bacterial expression system assessed as residual binding level at 1 uM by Kinomescan method relative to control.
In test [17] the target is Platelet-derived growth factor receptor beta (Homo sapiens) (UniProt P09619). Put plainly: Binding affinity to wild-type human partial length PDGFRB (V582 to Y1009 residues) expressed in bacterial expression system assessed as residual binding level at 1 uM by Kinomescan method relative to control.
Test [18] concerns the target 3-phosphoinositide-dependent protein kinase 1 (Homo sapiens) (UniProt O15530). Put plainly: Binding affinity to wild-type human full length PDPK1 (M1 to Q556 residues) expressed in bacterial expression system assessed as residual binding level at 1 uM by Kinomescan method relative to control. Put shortly: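 Single-point kinome-wide KINOMEscan binding panel, test compound at 1 μM, run by the provider's standard protocol.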

The target of test [19] is Phosphatidylinositol 4-phosphate 3-kinase C2 domain-containing subunit beta (Homo sapiens) (UniProt O00750). Put plainly: Binding affinity to wild-type human partial length PIK3C2B (M1 to L1634 residues) expressed in mammalian expression system assessed as residual binding level at 1 uM by Kinomescan method relative to control.
The target in test [20] is 1-phosphatidylinositol 3-phosphate 5-kinase (Homo sapiens) (UniProt Q9Y2I7). Description: Binding affinity to wild-type human partial length PIKFYVE (F1512 to C2098 residues) expressed in mammalian expression system assessed as residual binding level at 1 uM by Kinomescan method relative to control.
For test [21], the system named is Proto-oncogene tyrosine-protein kinase receptor Ret (Homo sapiens), P07949 [M918T]. Put plainly: Binding affinity to human partial length RET M918T mutant (E713 to D1014 residues) expressed in bacterial expression system assessed as residual binding level at 1 uM by Kinomescan method relative to control. Put shortly: as §1
The target in test [22] is Rho-associated protein kinase 1 (Homo sapiens) (UniProt Q13464). Put plainly: Binding affinity to wild-type human partial length ROCK1 (M1 to R415 residues) expressed in mammalian expression system assessed as residual binding level at 1 uM by Kinomescan method relative to control.
In test [23] the target is Ribosomal protein S6 kinase alpha-4 (Homo sapiens) (UniProt O75676). Description: Binding affinity to wild-type human partial length N-terminal RPS6KA4 kinase domain 1 expressed in bacterial expression system assessed as residual binding level at 1 uM by Kinomescan method relative to control.
In test [24] the target is Serine/threonine-protein kinase tousled-like 1 (Homo sapiens) (UniProt Q9UKI8). Description: Binding affinity to wild-type human partial length TLK1 (K447 to A754 residues) expressed in bacterial expression system assessed as residual binding level at 1 uM by Kinomescan method relative to control.

Sequence of Proto-oncogene tyrosine-protein kinase receptor Ret (Homo sapiens), P07949 [M918T] (P07949 whole entry M918T, the tested form may be a part): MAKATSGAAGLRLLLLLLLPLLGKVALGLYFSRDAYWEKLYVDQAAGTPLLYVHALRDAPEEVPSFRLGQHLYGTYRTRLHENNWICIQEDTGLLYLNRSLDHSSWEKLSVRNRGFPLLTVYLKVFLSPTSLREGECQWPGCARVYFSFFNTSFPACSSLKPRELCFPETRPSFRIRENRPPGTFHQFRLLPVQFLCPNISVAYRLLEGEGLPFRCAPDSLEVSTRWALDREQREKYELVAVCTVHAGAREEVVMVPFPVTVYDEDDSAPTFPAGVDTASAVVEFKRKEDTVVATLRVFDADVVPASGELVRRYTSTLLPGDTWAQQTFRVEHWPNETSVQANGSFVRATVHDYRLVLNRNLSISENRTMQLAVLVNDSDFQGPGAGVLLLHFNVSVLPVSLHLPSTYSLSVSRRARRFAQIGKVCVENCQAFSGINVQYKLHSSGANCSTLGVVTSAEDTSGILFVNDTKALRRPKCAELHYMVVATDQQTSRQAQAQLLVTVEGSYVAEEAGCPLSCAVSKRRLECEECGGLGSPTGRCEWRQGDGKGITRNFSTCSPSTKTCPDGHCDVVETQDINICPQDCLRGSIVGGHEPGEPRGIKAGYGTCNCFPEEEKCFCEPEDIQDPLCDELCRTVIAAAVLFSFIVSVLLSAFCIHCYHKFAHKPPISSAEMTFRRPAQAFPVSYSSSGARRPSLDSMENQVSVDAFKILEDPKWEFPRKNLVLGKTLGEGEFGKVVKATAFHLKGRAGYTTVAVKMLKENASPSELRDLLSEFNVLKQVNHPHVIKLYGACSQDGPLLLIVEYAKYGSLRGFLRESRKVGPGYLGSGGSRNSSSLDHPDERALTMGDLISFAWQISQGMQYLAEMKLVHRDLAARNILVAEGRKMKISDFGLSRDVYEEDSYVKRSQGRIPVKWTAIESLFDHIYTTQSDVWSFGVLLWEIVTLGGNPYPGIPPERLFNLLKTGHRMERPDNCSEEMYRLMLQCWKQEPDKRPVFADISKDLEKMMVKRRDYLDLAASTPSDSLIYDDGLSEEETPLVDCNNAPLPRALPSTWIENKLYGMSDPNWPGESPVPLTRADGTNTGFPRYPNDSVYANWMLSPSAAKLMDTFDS
Sequence of Ephrin type-A receptor 7 (Homo sapiens) (Q15375 28-998 limits assumed): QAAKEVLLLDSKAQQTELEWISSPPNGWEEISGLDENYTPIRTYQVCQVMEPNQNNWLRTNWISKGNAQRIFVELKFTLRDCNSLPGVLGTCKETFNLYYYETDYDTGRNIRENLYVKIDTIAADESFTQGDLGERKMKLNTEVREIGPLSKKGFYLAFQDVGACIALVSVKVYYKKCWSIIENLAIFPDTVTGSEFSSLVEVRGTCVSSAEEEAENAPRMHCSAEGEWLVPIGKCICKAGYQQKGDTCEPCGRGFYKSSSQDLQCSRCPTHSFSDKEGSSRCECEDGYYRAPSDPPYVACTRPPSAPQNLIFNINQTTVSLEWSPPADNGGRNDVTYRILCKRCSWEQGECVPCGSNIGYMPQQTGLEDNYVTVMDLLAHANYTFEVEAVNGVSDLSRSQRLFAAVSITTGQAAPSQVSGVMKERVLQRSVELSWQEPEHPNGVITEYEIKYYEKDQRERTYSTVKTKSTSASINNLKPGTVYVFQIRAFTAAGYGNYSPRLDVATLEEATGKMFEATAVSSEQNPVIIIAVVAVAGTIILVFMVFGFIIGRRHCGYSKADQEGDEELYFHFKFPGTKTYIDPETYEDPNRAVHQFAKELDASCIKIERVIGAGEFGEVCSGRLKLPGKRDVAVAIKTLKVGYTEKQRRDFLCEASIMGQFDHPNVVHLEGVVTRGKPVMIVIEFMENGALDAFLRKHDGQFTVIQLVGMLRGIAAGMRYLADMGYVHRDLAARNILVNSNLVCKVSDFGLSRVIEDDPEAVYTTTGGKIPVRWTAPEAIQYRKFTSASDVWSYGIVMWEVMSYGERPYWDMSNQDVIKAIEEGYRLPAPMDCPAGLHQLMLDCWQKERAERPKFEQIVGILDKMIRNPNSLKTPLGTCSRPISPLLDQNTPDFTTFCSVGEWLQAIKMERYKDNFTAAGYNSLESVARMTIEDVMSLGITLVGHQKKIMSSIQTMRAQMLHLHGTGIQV
Sequence of Macrophage-stimulating protein receptor (Homo sapiens) (Q04912 25-304 limits assumed): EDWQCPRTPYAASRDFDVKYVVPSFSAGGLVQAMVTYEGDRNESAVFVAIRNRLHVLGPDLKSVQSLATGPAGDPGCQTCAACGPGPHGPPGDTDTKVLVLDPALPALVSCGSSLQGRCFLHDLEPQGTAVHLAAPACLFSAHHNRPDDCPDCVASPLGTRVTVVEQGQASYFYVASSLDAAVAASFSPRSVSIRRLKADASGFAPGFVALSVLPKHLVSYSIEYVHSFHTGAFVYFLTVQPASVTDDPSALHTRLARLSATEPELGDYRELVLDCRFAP
Sequence of Macrophage-stimulating protein receptor (Homo sapiens) (Q04912 310-1400 limits assumed): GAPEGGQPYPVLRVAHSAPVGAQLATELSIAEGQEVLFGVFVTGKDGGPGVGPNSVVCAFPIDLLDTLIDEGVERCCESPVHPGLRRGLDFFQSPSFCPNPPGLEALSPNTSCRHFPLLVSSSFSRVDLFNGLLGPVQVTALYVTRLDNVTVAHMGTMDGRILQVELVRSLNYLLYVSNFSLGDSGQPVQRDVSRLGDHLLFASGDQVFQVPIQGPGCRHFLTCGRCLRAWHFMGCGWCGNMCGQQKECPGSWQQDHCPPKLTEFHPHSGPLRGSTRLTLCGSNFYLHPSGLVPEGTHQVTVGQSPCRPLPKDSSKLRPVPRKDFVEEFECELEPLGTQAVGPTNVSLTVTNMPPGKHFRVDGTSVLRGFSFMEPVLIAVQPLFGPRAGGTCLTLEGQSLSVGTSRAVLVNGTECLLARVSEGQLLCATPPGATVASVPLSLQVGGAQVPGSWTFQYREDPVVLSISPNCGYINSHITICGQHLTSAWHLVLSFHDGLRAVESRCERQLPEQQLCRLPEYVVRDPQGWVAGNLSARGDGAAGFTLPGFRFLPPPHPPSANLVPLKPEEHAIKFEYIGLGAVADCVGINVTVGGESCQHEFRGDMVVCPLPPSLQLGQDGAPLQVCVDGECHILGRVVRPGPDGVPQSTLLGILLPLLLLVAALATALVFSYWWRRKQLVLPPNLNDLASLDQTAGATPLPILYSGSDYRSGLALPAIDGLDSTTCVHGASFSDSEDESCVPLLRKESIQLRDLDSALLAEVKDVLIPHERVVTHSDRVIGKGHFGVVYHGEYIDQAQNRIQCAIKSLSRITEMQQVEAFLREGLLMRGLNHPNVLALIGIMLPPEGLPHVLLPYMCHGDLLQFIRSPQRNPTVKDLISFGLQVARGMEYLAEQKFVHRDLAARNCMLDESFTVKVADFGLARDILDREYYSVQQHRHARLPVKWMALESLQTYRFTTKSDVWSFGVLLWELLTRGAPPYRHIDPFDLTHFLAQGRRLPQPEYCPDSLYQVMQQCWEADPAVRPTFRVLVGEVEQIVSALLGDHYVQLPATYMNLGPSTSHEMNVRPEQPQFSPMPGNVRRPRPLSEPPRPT
Sequence of Tyrosine-protein kinase FRK (Homo sapiens) (P42685 whole entry, the tested form may be a part): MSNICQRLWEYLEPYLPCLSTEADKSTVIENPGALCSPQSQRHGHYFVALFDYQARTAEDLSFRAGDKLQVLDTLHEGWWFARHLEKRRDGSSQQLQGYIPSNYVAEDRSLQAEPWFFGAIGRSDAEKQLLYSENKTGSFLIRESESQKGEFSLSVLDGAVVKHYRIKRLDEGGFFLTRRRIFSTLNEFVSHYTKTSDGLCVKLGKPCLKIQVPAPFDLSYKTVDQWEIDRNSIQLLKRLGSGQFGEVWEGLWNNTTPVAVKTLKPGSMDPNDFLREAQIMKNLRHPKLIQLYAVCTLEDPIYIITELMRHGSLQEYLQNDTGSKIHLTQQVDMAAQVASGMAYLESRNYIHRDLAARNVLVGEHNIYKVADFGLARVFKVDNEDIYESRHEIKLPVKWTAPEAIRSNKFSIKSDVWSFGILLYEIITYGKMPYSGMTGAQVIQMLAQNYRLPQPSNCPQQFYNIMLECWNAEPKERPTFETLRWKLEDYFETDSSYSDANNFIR
Sequence of Platelet-derived growth factor receptor beta (Homo sapiens) (P09619 whole entry, the tested form may be a part): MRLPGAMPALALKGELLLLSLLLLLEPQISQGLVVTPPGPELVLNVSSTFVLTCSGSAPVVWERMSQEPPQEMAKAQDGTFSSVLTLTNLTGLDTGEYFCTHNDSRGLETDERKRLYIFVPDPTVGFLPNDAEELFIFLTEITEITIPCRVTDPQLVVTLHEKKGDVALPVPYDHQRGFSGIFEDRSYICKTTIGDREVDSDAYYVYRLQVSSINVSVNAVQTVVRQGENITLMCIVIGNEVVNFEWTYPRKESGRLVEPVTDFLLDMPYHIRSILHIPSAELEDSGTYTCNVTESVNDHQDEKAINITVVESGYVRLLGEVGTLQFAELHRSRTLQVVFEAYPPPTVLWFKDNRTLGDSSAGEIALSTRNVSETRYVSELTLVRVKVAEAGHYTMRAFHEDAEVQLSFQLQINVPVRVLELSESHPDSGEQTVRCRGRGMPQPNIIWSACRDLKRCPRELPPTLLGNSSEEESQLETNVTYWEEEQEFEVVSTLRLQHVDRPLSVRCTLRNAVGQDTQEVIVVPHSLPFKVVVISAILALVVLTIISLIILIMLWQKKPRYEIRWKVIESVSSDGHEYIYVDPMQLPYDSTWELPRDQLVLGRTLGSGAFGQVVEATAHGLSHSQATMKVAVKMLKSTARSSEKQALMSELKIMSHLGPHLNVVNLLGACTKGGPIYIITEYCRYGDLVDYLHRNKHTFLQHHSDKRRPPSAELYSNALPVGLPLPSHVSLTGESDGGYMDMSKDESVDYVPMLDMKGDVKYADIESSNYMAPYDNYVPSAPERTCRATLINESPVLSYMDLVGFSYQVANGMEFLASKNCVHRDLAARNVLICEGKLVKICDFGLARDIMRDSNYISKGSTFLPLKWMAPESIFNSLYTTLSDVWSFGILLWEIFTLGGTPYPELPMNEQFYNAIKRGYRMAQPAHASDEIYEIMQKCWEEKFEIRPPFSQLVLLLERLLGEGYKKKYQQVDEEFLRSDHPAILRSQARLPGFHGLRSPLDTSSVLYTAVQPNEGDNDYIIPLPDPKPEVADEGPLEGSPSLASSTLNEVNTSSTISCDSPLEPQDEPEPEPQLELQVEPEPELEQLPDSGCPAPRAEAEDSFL

Broadly, the EC50 is the concentration at which the effect is half-maximal. On to `C=CC(=O)Nc1cc(Nc2ncc(Cl)c(Nc3ccccc3S(=O)(=O)C(C)C)n2)c(OC)cc1N(C)CCN(C)C`, for which the EC50 in test [1] was 0.82 µM. The Activity in [2] is 2.3%; in test [3] it was 8.4%; in test [4], 96%; in test [5], 100%; in [6], 87%; in test [7], 47%. The Activity in test [8] came to 30%; in [9] it was 68%; in test [10], 39%; in test [11], 5.9%; in test [12], 9.4%; in test [13], 96%. For the same compound, the Activity worked out at 63% in [14]; 3.3% in test [15]; 100% in test [16]; 43% in [17]; 94% in test [18]; 69% in [19]. The Activity in [20] was 100%; in test [21], 9.7%; in [22], 46%; in [23], 99%; in test [24] it was 68%.
